Each structure is given as a SMILES string.

Data set [1] in a line: Antiviral activity against Enterovirus 71 BrCr infected in African green monkey Vero cells assessed as inhibition of virus-induced cytopathic effect after 4 days by MTT assay. The data set is classed as functional, cell-based, Human enterovirus 71 (strain BRCR). An outline of the steps:
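EV71 strain BrCr grown in Vero cells kept in DMEM with 2% FBS; titer by TCID50 end-point dilution. Vero cells inoculated with 100 × TCID50 virus plus serially diluted compounds (DMSO stocks); ribavirin positive control. After four days, morphology checked by light microscopy and viability by MTT to give CPE inhibition rate; IC50 by Forecast function. Mean ± SD, three independent assays, quadruplicate per concentration.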

The nature of data set [2]: Cytotoxicity against African green monkey Vero cells after 4 days by MTT assay. The settings on record: chlorocebus sabaeus. The data set is classed as cell-based. Summed up: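 Vero cells treated or untreated with serially diluted compounds (100 mM DMSO stocks) for four days, viability read by MTT; CC50 calculated by Forecast function. Mean ± SD of three independent assays, each concentration in quadruplicate.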

Data set [3] in a line: Selectivity index, ratio of CC50 for African green monkey Vero cells to IC50 for Enterovirus 71 BrCr. The data set is classed as functional. An outline of the steps:
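SI computed as CC50 (Vero, 4-day MTT) divided by IC50 (EV71 BrCr CPE inhibition, 100 × TCID50, 4-day MTT) for each compound.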

Where [4] appears, read: Enterovirus A, Vero, 96 h, read-out: IC50.

Consider `CC(C)=CCC/C(C)=C/C[C@H]1C[C@@]2(CC=C(C)C)C(=O)[C@](CC=C(C)C)(C(=O)C(C(=O)c3cccc(O)c3)=C2O)C1(C)C`, for which the IC50 entry in data set [1] (vero) is given as “Not Active”. Same read-out and setting: for `CC(C)=CCC/C(C)=C/C[C@@H]1C[C@@]2(CC=C(C)C)C(=O)[C@H](C(=O)C(C(=O)c3ccccc3)=C2O)C1(C)C` the value was “Not Active”; for `C=C(CCC=C(C)C)C(=O)C[C@H]1C[C@@]2(CC=C(C)C)C(=O)[C@H](C(=O)C(C(=O)c3ccccc3)=C2O)C1(C)C`, “Not Active”. Still for that read-out and setting: as for `CC(C)=CCC/C(C)=C/C[C@H]1C[C@@]23C[C@H](O)C(C)(C)OC2=C(C(=O)c2ccccc2)C(=O)[C@H](C3=O)C1(C)C`, the entry is “Not Active”. Same read-out and setting: for `COc1cc(O)c2c(=O)c3c(O)cc(O)c(OC)c3oc2c1` the value was “Not Active”; for `C=C(C)[C@@H](O)CC/C(C)=C/C[C@@H]1C[C@@]2(CC=C(C)C)C(=O)[C@H](C(=O)C(C(=O)c3ccccc3)=C2O)C1(C)C`, “Not Active”. In the case of `C=C(C)[C@H](O)CC/C(C)=C/C[C@H]1C[C@@]2(CC=C(C)C)C(=O)[C@](CC=C(C)C)(C(=O)C(C(=O)c3ccc(O)c(O)c3)=C2O)C1(C)C`, the IC50 entry in data set [1] (vero) is “Not Active”. In turn, `CC(C)=CCC/C(C)=C/C[C@@H]1C[C@@]2(CC=C(C)C)C(=O)C(OC(=O)c3ccccc3)=C(O)[C@H](C2=O)C1(C)C` had a CC50 at 96 h in data set [2] of 37.8 µM. The concentration for half-maximal inhibition (IC50) in data set [1] (setting [4]) is 16.1 µM. For the same compound, the “Ratio CC50/IC50” value in data set [3] is reported as 2.4.

With `CC(=O)C[C@@H]1[C@@H]2C[C@]3(CC=C(C)C)C(=O)[C@@]1(C(=O)c1ccc(O)c(O)c1)C(=O)[C@@](CC=C(C)C)(C3=O)C2(C)C`, the half-maximal inhibitory concentration (IC50) entry in data set [1] (vero) is given as “Not Active”. Still for that read-out and setting: as for `C=C(C)C(=O)CC/C(C)=C/C[C@@H]1C[C@@]2(CC=C(C)C)C(=O)[C@H](C(=O)C(C(=O)c3ccccc3)=C2O)C1(C)C`, the entry is “Not Active”; as for `COc1c(CC=C(C)C)c(O)c2c(=O)c3ccc(O)c(O)c3oc2c1CC=C(C)C` [DULXANTHONE B], “Not Active”. On the same count and under the same terms, as for `CC(C)=CCC/C(C)=C/C[C@@H]1C[C@]2(CC=C(C)C)C(=O)[C@@](CC=C(C)C)(C(=O)C(C(=O)c3ccc(O)c(O)c3)=C2O)[C@@]1(C)CCC=C(C)C` [OBLONGIFOLIN C], the entry is “Not Active”; as for `CC(C)=CC[C@@]12C[C@@H](C)C(C)(C)[C@@H](C(=O)C(C(=O)c3ccccc3)=C1O)C2=O`, “Not Active”. Still for that read-out and setting: for `CC(C)=CCC/C(C)=C/C[C@H]1C[C@@]23C[C@@H](C(C)(C)O)OC2=C(C(=O)c2ccccc2)C(=O)[C@H](C3=O)C1(C)C` the value was “Not Active”. On to `CC(=O)C[C@H]1[C@@H]2C[C@]3(CC=C(C)C)C(=O)[C@@]1(C(=O)c1ccccc1)C(=O)[C@@](CC=C(C)C)(C3=O)C2(C)C`, for which the midpoint of cytotoxicity in data set [2], the CC50 at 96 h, lay at 47 µM. The IC50 in data set [1] (setting [4]) worked out at 31.1 µM. Further, in data set [3], the “Ratio CC50/IC50” value is recorded as 1.5.

In the case of `COc1cc(O)c2c(=O)c3cc(CC=C(C)C)c(O)c(O)c3oc2c1C/C=C(\C)CCC=C(C)C`, the IC50 result in data set [1] (vero) is listed as “Not Active”. `NC(=O)c1ncn([C@@H]2O[C@H](CO)[C@@H](O)[C@H]2O)n1` [RIBAVIRIN]: the CC50 at 96 h in data set [2] is > 1000 µM. Also, the half-maximal inhibitory concentration (IC50) in data set [1] (setting [4]) amounted to 253 µM. For the same compound, the “Ratio CC50/IC50” value in data set [3] is given as >4.

(Values after ChEMBL document CHEMBL3232875, “Prenylated benzoylphloroglucinols and xanthones from the leaves of Garcinia oblongifolia with antienteroviral activity” (J Nat Prod, 2014).)
